In ChEMBL document CHEMBL1143162, “Synthesis and pharmacological evaluation of pyrazoline derivatives as new anti-inflammatory and analgesic agents” (Bioorg Med Chem Lett, 2008):

Each molecule was assayed on Liver (assay: Hepatotoxicity in rat assessed as hepatocyte necrosis). Settings: hepatocytes.
Format: toxicity, tissue-based

Structure (SMILES)	Activity
COc1cc(OC)c(C2CC(c3ccc(-c4ccccc4)cc3)=NN2C(=O)c2ccccc2)c(OC)c1 (stereo not drawn)	Non-toxic
Cc1ccc(C2CC(c3ccc(-c4ccccc4)cc3)=NN2)cc1 (stereo not drawn)	Non-toxic

Each molecule was assayed on Mus musculus (assay: Analgesic activity in mouse at 41 umol/kg, po by tail immersion method relative to flurbiprophen). Settings: not given.
Format: functional
Procedure, shortened: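 Tail-immersion test in mice, oral dose of 41 µmol/kg. Tail reaction time (s) was read before dosing (0 h) and 4 h after dosing. % inhibition was calculated relative to each animal's pre-treatment value. n = 6, compared by paired Student's t test.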

Structure (SMILES)	Activity
COc1cc(OC)c(C2CC(c3ccc(-c4ccccc4)cc3)=NN2C(=O)c2ccccc2)c(OC)c1 (stereo not drawn)	43.2%
CC(C(=O)O)c1ccc(-c2ccccc2)c(F)c1 (stereo not drawn) [FLURBIPROFEN]	69.5%
Cc1ccc(C2CC(c3ccc(-c4ccccc4)cc3)=NN2)cc1 (stereo not drawn)	72.9%
COc1cc(OC)c(C2CC(c3ccc(-c4ccccc4)cc3)=NN2)c(OC)c1 (stereo not drawn)	28.6%

Each molecule was assayed on Rattus norvegicus (assay: Antiinflammatory activity against carrageenan-induced hind paw edema in rat at 41 umol/kg, po after 3 hrs relative to flurbiprophen). Settings: not given.
Format: functional
Procedure, shortened: (§1)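 Given orally to rats at a dose equimolar to 10 mg/kg (41 µmol/kg) of the reference drug. Paw-oedema % inhibition was calculated at both 3 h and 4 h after dosing.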

Structure (SMILES)	Activity
O=C(c1ccccc1)N1N=C(c2ccc(-c3ccccc3)cc2)CC1c1ccccc1Cl (stereo not drawn)	31.57%
O=C(c1ccccc1)N1N=C(c2ccc(-c3ccccc3)cc2)CC1c1ccccc1 (stereo not drawn)	28.06%
CN(C)c1ccc(C2CC(c3ccc(-c4ccccc4)cc3)=NN2C(=O)c2ccccc2)cc1 (stereo not drawn)	33.32%
Clc1ccc(C2CC(c3ccc(-c4ccccc4)cc3)=NN2)cc1 (stereo not drawn)	22.8%
Cc1ccc(C2CC(c3ccc(-c4ccccc4)cc3)=NN2C(=O)c2ccccc2)cc1 (stereo not drawn)	29.82%
O=C(c1ccccc1)N1N=C(c2ccc(-c3ccccc3)cc2)CC1c1ccc(Cl)cc1 (stereo not drawn)	35.08%
COc1ccc(C2CC(c3ccc(-c4ccccc4)cc3)=NN2C(=O)c2ccccc2)cc1 (stereo not drawn)	40.34%
COc1cc(OC)c(C2CC(c3ccc(-c4ccccc4)cc3)=NN2C(=O)c2ccccc2)c(OC)c1 (stereo not drawn)	73.68%
COc1ccc(C2CC(c3ccc(-c4ccccc4)cc3)=NN2C(=O)c2ccccc2)cc1OC (stereo not drawn)	28.06%
c1ccc(-c2ccc(C3=NNC(c4ccccc4)C3)cc2)cc1 (stereo not drawn)	35.08%
CC(C(=O)O)c1ccc(-c2ccccc2)c(F)c1 (stereo not drawn) [FLURBIPROFEN]	73.68%
Cc1ccc(C2CC(c3ccc(-c4ccccc4)cc3)=NN2)cc1 (stereo not drawn)	73.69%
Clc1ccccc1C1CC(c2ccc(-c3ccccc3)cc2)=NN1 (stereo not drawn)	31.57%
CN(C)c1ccc(C2CC(c3ccc(-c4ccccc4)cc3)=NN2)cc1 (stereo not drawn)	33.33%
COc1ccc(C2CC(c3ccc(-c4ccccc4)cc3)=NN2)cc1 (stereo not drawn)	35.08%
COc1ccc(C2CC(c3ccc(-c4ccccc4)cc3)=NN2)cc1OC (stereo not drawn)	35.08%
COc1cc(OC)c(C2CC(c3ccc(-c4ccccc4)cc3)=NN2)c(OC)c1 (stereo not drawn)	80.7%

What follows are molecules tested on Mus musculus (assay: Ulcerogenic effect in mouse at 123 umol/kg, po relative to flurbiprophen). Settings: in vivo.
Format: toxicity, organism-based
Procedure, shortened: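 Acute ulcerogenic test with oral dosing at an amount equimolar to 30 mg/kg flurbiprofen. Gastric damage is scored as a severity index, given as mean ± SEM (n = 6). Comparison is against the standard by ANOVA with Dunnett's multiple comparison test.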

Structure (SMILES)	UI
COc1cc(OC)c(C2CC(c3ccc(-c4ccccc4)cc3)=NN2C(=O)c2ccccc2)c(OC)c1 (stereo not drawn)	0.583
CC(C(=O)O)c1ccc(-c2ccccc2)c(F)c1 (stereo not drawn) [FLURBIPROFEN]	1.666
Cc1ccc(C2CC(c3ccc(-c4ccccc4)cc3)=NN2)cc1 (stereo not drawn)	0.5
COc1cc(OC)c(C2CC(c3ccc(-c4ccccc4)cc3)=NN2)c(OC)c1 (stereo not drawn)	0.833

These molecules were tested on Rattus norvegicus (assay: Antiinflammatory activity against carrageenan-induced hind paw edema in rat at 41 umol/kg, po after 4 hrs relative to flurbiprophen). Settings: not given.
Format: functional
Procedure, shortened: as §1

Structure (SMILES)	Activity
O=C(c1ccccc1)N1N=C(c2ccc(-c3ccccc3)cc2)CC1c1ccccc1Cl (stereo not drawn)	38.59%
O=C(c1ccccc1)N1N=C(c2ccc(-c3ccccc3)cc2)CC1c1ccccc1 (stereo not drawn)	33.32%
CN(C)c1ccc(C2CC(c3ccc(-c4ccccc4)cc3)=NN2C(=O)c2ccccc2)cc1 (stereo not drawn)	35.08%
Clc1ccc(C2CC(c3ccc(-c4ccccc4)cc3)=NN2)cc1 (stereo not drawn)	28.06%
Cc1ccc(C2CC(c3ccc(-c4ccccc4)cc3)=NN2C(=O)c2ccccc2)cc1 (stereo not drawn)	31.57%
O=C(c1ccccc1)N1N=C(c2ccc(-c3ccccc3)cc2)CC1c1ccc(Cl)cc1 (stereo not drawn)	42.1%
COc1ccc(C2CC(c3ccc(-c4ccccc4)cc3)=NN2C(=O)c2ccccc2)cc1 (stereo not drawn)	47.36%
COc1cc(OC)c(C2CC(c3ccc(-c4ccccc4)cc3)=NN2C(=O)c2ccccc2)c(OC)c1 (stereo not drawn)	75.38%
COc1ccc(C2CC(c3ccc(-c4ccccc4)cc3)=NN2C(=O)c2ccccc2)cc1OC (stereo not drawn)	35.08%
c1ccc(-c2ccc(C3=NNC(c4ccccc4)C3)cc2)cc1 (stereo not drawn)	38.6%
CC(C(=O)O)c1ccc(-c2ccccc2)c(F)c1 (stereo not drawn) [FLURBIPROFEN]	80.69%
Cc1ccc(C2CC(c3ccc(-c4ccccc4)cc3)=NN2)cc1 (stereo not drawn)	82.45%
Clc1ccccc1C1CC(c2ccc(-c3ccccc3)cc2)=NN1 (stereo not drawn)	31.57%
CN(C)c1ccc(C2CC(c3ccc(-c4ccccc4)cc3)=NN2)cc1 (stereo not drawn)	36.84%
COc1ccc(C2CC(c3ccc(-c4ccccc4)cc3)=NN2)cc1 (stereo not drawn)	36.83%
COc1ccc(C2CC(c3ccc(-c4ccccc4)cc3)=NN2)cc1OC (stereo not drawn)	40.35%
COc1cc(OC)c(C2CC(c3ccc(-c4ccccc4)cc3)=NN2)c(OC)c1 (stereo not drawn)	82.45%

Each molecule was assayed on Gastric mucosa (assay: Inhibition of lipid peroxidation in mouse gastric mucosa tissue assessed as malondialdehyde level per 100 mg tissue relative to flurbiprophen). Settings: not given.
Format: functional, tissue-based
Procedure, shortened: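 Animals receive the oral dose used in the ulcerogenic study, equimolar to 30 mg/kg flurbiprofen. Lipid peroxidation in the tissue is read as MDA content in nmol per 100 mg tissue, given as mean ± SEM (n = 6). Comparison is against the standard by ANOVA with Dunnett's test.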

Structure (SMILES)	Activity
COc1cc(OC)c(C2CC(c3ccc(-c4ccccc4)cc3)=NN2C(=O)c2ccccc2)c(OC)c1 (stereo not drawn)	5.18 nmol
CC(C(=O)O)c1ccc(-c2ccccc2)c(F)c1 (stereo not drawn) [FLURBIPROFEN]	7.51 nmol
Cc1ccc(C2CC(c3ccc(-c4ccccc4)cc3)=NN2)cc1 (stereo not drawn)	5.04 nmol
COc1cc(OC)c(C2CC(c3ccc(-c4ccccc4)cc3)=NN2)c(OC)c1 (stereo not drawn)	5.58 nmol
